{
  "source": "ChEMBL document CHEMBL4316611",
  "about": "“Design, synthesis and evaluation of novel (S)-tryptamine derivatives containing an allyl group and an aryl sulfonamide unit as anticancer agents” (Bioorg Med Chem Lett, 2019)",
  "data": [
    {"tested_on": "HepG2", "assay": "Cytotoxicity in human HepG2 cells assessed as reduction in cell viability incubated for 48 hrs by MTT assay", "assay_type": "functional, cell-based", "settings": "HepG2, 48 h", "method_in_brief": "(§1)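 MTT viability assay; cells exposed continuously to compounds for 48 h. IC50 values reported as mean ± SD. Cisplatin served as positive control.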", "units": {"IC50": "µM"}, "values": [
      {"smiles": "C=CC[C@@H](Cc1c[nH]c2ccccc12)NS(=O)(=O)c1cccc2c(N(C)C)cccc12", "IC50": 52},
      {"smiles": "C=CC[C@@H](Cc1c[nH]c2ccccc12)NS(=O)(=O)c1ccc(Br)cc1Cl", "IC50": 54.3},
      {"smiles": "C=CC[C@@H](Cc1c[nH]c2ccccc12)NS(=O)(=O)c1ccccc1", "IC50": 58.4},
      {"smiles": "C=CC[C@@H](Cc1c[nH]c2ccccc12)NS(=O)(=O)c1ccc(-c2ccccc2)cc1", "IC50": 43},
      {"smiles": "C=CC[C@@H](Cc1c[nH]c2ccccc12)NS(=O)(=O)c1c(C)cc(C)cc1C", "IC50": 37.2},
      {"smiles": "C=CC[C@@H](Cc1c[nH]c2ccccc12)NS(=O)(=O)c1ccc(Cl)cc1Cl", "IC50": 55.4},
      {"smiles": "C=CC[C@@H](Cc1c[nH]c2ccccc12)NS(=O)(=O)c1ccc(C)c(F)c1", "IC50": 39.1},
      {"smiles": "C=CC[C@@H](Cc1c[nH]c2ccccc12)NS(=O)(=O)c1ccc(Cl)c(C(F)(F)F)c1", "IC50": 24.4},
      {"smiles": "CCC[C@@H](Cc1c[nH]c2ccccc12)NS(=O)(=O)c1c(C(C)C)cc(C(C)C)cc1C(C)C", "IC50": 30.8},
      {"smiles": "C=CC[C@@H](Cc1c[nH]c2ccccc12)NS(=O)(=O)c1ccc(OC(F)(F)F)cc1", "IC50": 36},
      {"smiles": "C=CC[C@@H](Cc1c[nH]c2ccccc12)NS(=O)(=O)c1cc(Br)cc(C(F)(F)F)c1", "IC50": 25.3},
      {"smiles": "C=CC[C@@H](Cc1c[nH]c2ccccc12)NS(=O)(=O)c1ccc(C(F)(F)F)cc1[N+](=O)[O-]", "IC50": 40.4},
      {"smiles": "C=CC[C@@H](Cc1c[nH]c2ccccc12)NS(=O)(=O)c1ccc(F)c(C(F)(F)F)c1", "IC50": 36.3},
      {"smiles": "C=CC[C@@H](Cc1c[nH]c2ccccc12)NS(=O)(=O)c1ccc(Br)cc1", "IC50": 39.6},
      {"smiles": "C=CC[C@@H](Cc1c[nH]c2ccccc12)NS(=O)(=O)c1ccc(C(F)(F)F)cc1Br", "IC50": 42.1},
      {"smiles": "C=CC[C@@H](Cc1c[nH]c2ccccc12)NS(=O)(=O)c1cc(Cl)c(F)cc1F", "IC50": 33.2},
      {"smiles": "C=CC[C@@H](Cc1c[nH]c2ccccc12)NS(=O)(=O)c1ccc(Br)c(C)c1", "IC50": 52.2},
      {"smiles": "C=CC[C@@H](Cc1c[nH]c2ccccc12)NS(=O)(=O)c1ccc(C)cc1", "IC50": "> 100"},
      {"smiles": "C=CC[C@@H](Cc1c[nH]c2ccccc12)NS(=O)(=O)c1ccc(C(F)(F)F)cc1Cl", "IC50": 33.1},
      {"smiles": "C=CC[C@@H](Cc1c[nH]c2ccccc12)NS(=O)(=O)c1ccc(Cl)cc1[N+](=O)[O-]", "IC50": 71.3},
      {"smiles": "C=CC[C@@H](Cc1c[nH]c2ccccc12)NS(=O)(=O)c1cc(C(F)(F)F)cc(C(F)(F)F)c1", "IC50": 21.9}
    ]},
    {"tested_on": "HeLa", "assay": "Cytotoxicity in human HeLa cells assessed as reduction in cell viability incubated for 48 hrs by MTT assay", "assay_type": "functional, cell-based", "settings": "not given", "method_in_brief": "as §1", "units": {"IC50": "µM"}, "values": [
      {"smiles": "C=CC[C@@H](Cc1c[nH]c2ccccc12)NS(=O)(=O)c1cccc2c(N(C)C)cccc12", "IC50": 34.5},
      {"smiles": "C=CC[C@@H](Cc1c[nH]c2ccccc12)NS(=O)(=O)c1ccc(Br)cc1Cl", "IC50": 53.5},
      {"smiles": "C=CC[C@@H](Cc1c[nH]c2ccccc12)NS(=O)(=O)c1ccccc1", "IC50": 69.5},
      {"smiles": "C=CC[C@@H](Cc1c[nH]c2ccccc12)NS(=O)(=O)c1ccc(-c2ccccc2)cc1", "IC50": 34.5},
      {"smiles": "C=CC[C@@H](Cc1c[nH]c2ccccc12)NS(=O)(=O)c1c(C)cc(C)cc1C", "IC50": 35.3},
      {"smiles": "C=CC[C@@H](Cc1c[nH]c2ccccc12)NS(=O)(=O)c1ccc(Cl)cc1Cl", "IC50": 41.1},
      {"smiles": "C=CC[C@@H](Cc1c[nH]c2ccccc12)NS(=O)(=O)c1ccc(C)c(F)c1", "IC50": 43.6},
      {"smiles": "C=CC[C@@H](Cc1c[nH]c2ccccc12)NS(=O)(=O)c1ccc(Cl)c(C(F)(F)F)c1", "IC50": 42.8},
      {"smiles": "CCC[C@@H](Cc1c[nH]c2ccccc12)NS(=O)(=O)c1c(C(C)C)cc(C(C)C)cc1C(C)C", "IC50": 16.4},
      {"smiles": "C=CC[C@@H](Cc1c[nH]c2ccccc12)NS(=O)(=O)c1ccc(OC(F)(F)F)cc1", "IC50": 57.3},
      {"smiles": "C=CC[C@@H](Cc1c[nH]c2ccccc12)NS(=O)(=O)c1cc(Br)cc(C(F)(F)F)c1", "IC50": 31.9},
      {"smiles": "C=CC[C@@H](Cc1c[nH]c2ccccc12)NS(=O)(=O)c1ccc(C(F)(F)F)cc1[N+](=O)[O-]", "IC50": 35.7},
      {"smiles": "C=CC[C@@H](Cc1c[nH]c2ccccc12)NS(=O)(=O)c1ccc(F)c(C(F)(F)F)c1", "IC50": 32},
      {"smiles": "C=CC[C@@H](Cc1c[nH]c2ccccc12)NS(=O)(=O)c1ccc(Br)cc1", "IC50": 61},
      {"smiles": "C=CC[C@@H](Cc1c[nH]c2ccccc12)NS(=O)(=O)c1ccc(C(F)(F)F)cc1Br", "IC50": 39.3},
      {"smiles": "C=CC[C@@H](Cc1c[nH]c2ccccc12)NS(=O)(=O)c1cc(Cl)c(F)cc1F", "IC50": 46.9},
      {"smiles": "C=CC[C@@H](Cc1c[nH]c2ccccc12)NS(=O)(=O)c1ccc(Br)c(C)c1", "IC50": 46.7},
      {"smiles": "C=CC[C@@H](Cc1c[nH]c2ccccc12)NS(=O)(=O)c1ccc(C)cc1", "IC50": "> 100"},
      {"smiles": "C=CC[C@@H](Cc1c[nH]c2ccccc12)NS(=O)(=O)c1ccc(C(F)(F)F)cc1Cl", "IC50": 44.8},
      {"smiles": "C=CC[C@@H](Cc1c[nH]c2ccccc12)NS(=O)(=O)c1ccc(Cl)cc1[N+](=O)[O-]", "IC50": 67.9},
      {"smiles": "C=CC[C@@H](Cc1c[nH]c2ccccc12)NS(=O)(=O)c1cc(C(F)(F)F)cc(C(F)(F)F)c1", "IC50": 30.2}
    ]},
    {"tested_on": "CNE", "assay": "Cytotoxicity in human CNE1 cells assessed as reduction in cell viability incubated for 48 hrs by MTT assay", "assay_type": "functional, cell-based", "settings": "not given", "method_in_brief": "as §1", "units": {"IC50": "µM"}, "values": [
      {"smiles": "C=CC[C@@H](Cc1c[nH]c2ccccc12)NS(=O)(=O)c1cccc2c(N(C)C)cccc12", "IC50": 36},
      {"smiles": "C=CC[C@@H](Cc1c[nH]c2ccccc12)NS(=O)(=O)c1ccc(Br)cc1Cl", "IC50": 38.5},
      {"smiles": "C=CC[C@@H](Cc1c[nH]c2ccccc12)NS(=O)(=O)c1ccccc1", "IC50": 40.8},
      {"smiles": "C=CC[C@@H](Cc1c[nH]c2ccccc12)NS(=O)(=O)c1ccc(-c2ccccc2)cc1", "IC50": 34.5},
      {"smiles": "C=CC[C@@H](Cc1c[nH]c2ccccc12)NS(=O)(=O)c1c(C)cc(C)cc1C", "IC50": 31.5},
      {"smiles": "C=CC[C@@H](Cc1c[nH]c2ccccc12)NS(=O)(=O)c1ccc(Cl)cc1Cl", "IC50": 42.7},
      {"smiles": "C=CC[C@@H](Cc1c[nH]c2ccccc12)NS(=O)(=O)c1ccc(C)c(F)c1", "IC50": 39.8},
      {"smiles": "C=CC[C@@H](Cc1c[nH]c2ccccc12)NS(=O)(=O)c1ccc(Cl)c(C(F)(F)F)c1", "IC50": 28.8},
      {"smiles": "CCC[C@@H](Cc1c[nH]c2ccccc12)NS(=O)(=O)c1c(C(C)C)cc(C(C)C)cc1C(C)C", "IC50": 17.8},
      {"smiles": "C=CC[C@@H](Cc1c[nH]c2ccccc12)NS(=O)(=O)c1ccc(OC(F)(F)F)cc1", "IC50": 39.9},
      {"smiles": "C=CC[C@@H](Cc1c[nH]c2ccccc12)NS(=O)(=O)c1cc(Br)cc(C(F)(F)F)c1", "IC50": 22.9},
      {"smiles": "C=CC[C@@H](Cc1c[nH]c2ccccc12)NS(=O)(=O)c1ccc(C(F)(F)F)cc1[N+](=O)[O-]", "IC50": 39.3},
      {"smiles": "C=CC[C@@H](Cc1c[nH]c2ccccc12)NS(=O)(=O)c1ccc(F)c(C(F)(F)F)c1", "IC50": 27},
      {"smiles": "C=CC[C@@H](Cc1c[nH]c2ccccc12)NS(=O)(=O)c1ccc(Br)cc1", "IC50": 41.2},
      {"smiles": "C=CC[C@@H](Cc1c[nH]c2ccccc12)NS(=O)(=O)c1ccc(C(F)(F)F)cc1Br", "IC50": 34.4},
      {"smiles": "C=CC[C@@H](Cc1c[nH]c2ccccc12)NS(=O)(=O)c1cc(Cl)c(F)cc1F", "IC50": 34.2},
      {"smiles": "C=CC[C@@H](Cc1c[nH]c2ccccc12)NS(=O)(=O)c1ccc(Br)c(C)c1", "IC50": 38.6},
      {"smiles": "C=CC[C@@H](Cc1c[nH]c2ccccc12)NS(=O)(=O)c1ccc(C(F)(F)F)cc1Cl", "IC50": 36.1},
      {"smiles": "C=CC[C@@H](Cc1c[nH]c2ccccc12)NS(=O)(=O)c1cc(C(F)(F)F)cc(C(F)(F)F)c1", "IC50": 24.1}
    ]},
    {"tested_on": "A549", "assay": "Cytotoxicity in human A549 cells assessed as reduction in cell viability incubated for 48 hrs by MTT assay", "assay_type": "functional, cell-based", "settings": "A549, 48 h", "method_in_brief": "as §1", "units": {"IC50": "µM"}, "values": [
      {"smiles": "C=CC[C@@H](Cc1c[nH]c2ccccc12)NS(=O)(=O)c1cccc2c(N(C)C)cccc12", "IC50": 52.4},
      {"smiles": "C=CC[C@@H](Cc1c[nH]c2ccccc12)NS(=O)(=O)c1ccc(Br)cc1Cl", "IC50": 48.8},
      {"smiles": "C=CC[C@@H](Cc1c[nH]c2ccccc12)NS(=O)(=O)c1ccccc1", "IC50": 77.1},
      {"smiles": "C=CC[C@@H](Cc1c[nH]c2ccccc12)NS(=O)(=O)c1ccc(-c2ccccc2)cc1", "IC50": 33.6},
      {"smiles": "C=CC[C@@H](Cc1c[nH]c2ccccc12)NS(=O)(=O)c1c(C)cc(C)cc1C", "IC50": 40.4},
      {"smiles": "C=CC[C@@H](Cc1c[nH]c2ccccc12)NS(=O)(=O)c1ccc(Cl)cc1Cl", "IC50": 55.7},
      {"smiles": "C=CC[C@@H](Cc1c[nH]c2ccccc12)NS(=O)(=O)c1ccc(C)c(F)c1", "IC50": 70.2},
      {"smiles": "C=CC[C@@H](Cc1c[nH]c2ccccc12)NS(=O)(=O)c1ccc(Cl)c(C(F)(F)F)c1", "IC50": 34.3},
      {"smiles": "CCC[C@@H](Cc1c[nH]c2ccccc12)NS(=O)(=O)c1c(C(C)C)cc(C(C)C)cc1C(C)C", "IC50": 39.8},
      {"smiles": "C=CC[C@@H](Cc1c[nH]c2ccccc12)NS(=O)(=O)c1ccc(OC(F)(F)F)cc1", "IC50": 57.8},
      {"smiles": "C=CC[C@@H](Cc1c[nH]c2ccccc12)NS(=O)(=O)c1cc(Br)cc(C(F)(F)F)c1", "IC50": 29.3},
      {"smiles": "C=CC[C@@H](Cc1c[nH]c2ccccc12)NS(=O)(=O)c1ccc(C(F)(F)F)cc1[N+](=O)[O-]", "IC50": 74.2},
      {"smiles": "C=CC[C@@H](Cc1c[nH]c2ccccc12)NS(=O)(=O)c1ccc(F)c(C(F)(F)F)c1", "IC50": 38.5},
      {"smiles": "C=CC[C@@H](Cc1c[nH]c2ccccc12)NS(=O)(=O)c1ccc(Br)cc1", "IC50": 58.6},
      {"smiles": "C=CC[C@@H](Cc1c[nH]c2ccccc12)NS(=O)(=O)c1ccc(C(F)(F)F)cc1Br", "IC50": 43.9},
      {"smiles": "C=CC[C@@H](Cc1c[nH]c2ccccc12)NS(=O)(=O)c1cc(Cl)c(F)cc1F", "IC50": 50.7},
      {"smiles": "C=CC[C@@H](Cc1c[nH]c2ccccc12)NS(=O)(=O)c1ccc(Br)c(C)c1", "IC50": 54.1},
      {"smiles": "C=CC[C@@H](Cc1c[nH]c2ccccc12)NS(=O)(=O)c1ccc(C(F)(F)F)cc1Cl", "IC50": 53},
      {"smiles": "C=CC[C@@H](Cc1c[nH]c2ccccc12)NS(=O)(=O)c1cc(C(F)(F)F)cc(C(F)(F)F)c1", "IC50": 35.6}
    ]}
  ]
}
